Source: ChEMBL document CHEMBL2424606, “Selective cytotoxicity, inhibition of cell cycle progression, and induction of apoptosis in human breast cancer cells by sesquiterpenoids from Inula lineariifolia Turcz” (Eur J Med Chem, 2013)
Calls of active or inactive are those of the source. No cut-off for these calls is given here.

Experiments:
MCF-10A = assay: Cytotoxicity against human MCF10A cells assessed as growth inhibition after 72 hrs by MTT assay; type: cell-based
How it was run: (§1)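 3×10³ cells/well exposed 72 h to compound at 0, 1, 5, 10, 25, 50 μM, DMSO as vehicle control. MTT (5 mg/mL solution) added for 2–4 h at 37°C. Formazan dissolved in DMSO, absorbance read at 570 nm. Viability is mean OD relative to DMSO wells. IC50 from three separate experiments.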

MDA-MB-231 [1] = assay: Cytotoxicity against human MDA-MB-231 cells assessed as growth inhibition after 72 hrs by MTT assay; type: functional, cell-based; conditions: MDA-MB-231, 72 h; how it was run: as §1
MCF7 [2] = assay: Cytotoxicity against human MCF7 cells assessed as growth inhibition after 72 hrs by MTT assay; type: functional, cell-based; conditions: MCF7, 72 h; how it was run: as §1
MDA-MB-231 [3] = assay: Induction of apoptosis in human MDA-MB-231 cells assessed as apoptotic index at 5 uM after 48 hrs by annexin V-FITC/propidium iodide staining-based flow cytometric analysis relative to control; type: functional
How it was run: (§2)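 Treatment of 2–3×10⁵ cells with compound at 0, 1 or 5 μM for 48 h. Media plus cells collected, washed in serum-free medium, resuspended in Annexin V binding buffer. Stained with annexin V-FITC and propidium iodide 15 min in the dark at room temperature, then flow cytometry. Early (annexin only) and late (annexin+PI) apoptotic cells counted. Apoptotic index vs untreated cells. Means ± S.D., Student's t-test vs DMSO control.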

MCF7 [4] = assay: Induction of apoptosis in human MCF7 cells assessed as apoptotic index at 5 uM after 48 hrs by annexin V-FITC/propidium iodide staining-based flow cytometric analysis relative to control; type: functional; how it was run: as §2
MCF7 [5] = assay: Induction of apoptosis in human MCF7 cells after 48 hrs by annexin V-FITC/propidium iodide staining-based flow cytometric analysis; type: functional, cell-based; how it was run: as §2
MDA-MB-231 [6] = assay: Induction of apoptosis in human MDA-MB-231 cells after 48 hrs by annexin V-FITC/propidium iodide staining-based flow cytometric analysis; type: functional, cell-based; how it was run: as §2
MDA-MB-231 [7] = assay: Cell cycle arrest in human MDA-MB-231 cells assessed as accumulation at S phase at 2.5 uM after 24 hrs by propidium iodide staining-based flow cytometric analysis; type: functional
How it was run: (§3)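 Cells (2–3×10⁵) exposed to test compound at 0, 1 or 2.5 μM for 24 h. Trypsinized, PBS-washed, fixed in 95% ethanol at 4 °C overnight, RNAse-treated, propidium iodide-stained. DNA content measured by flow cytometry for phase distribution.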

MDA-MB-231 [8] = assay: Cell cycle arrest in human MDA-MB-231 cells assessed as accumulation at G2/M phase at 2.5 uM after 24 hrs by propidium iodide staining-based flow cytometric analysis; type: functional; how it was run: as §3
MDA-MB-231 [9] = assay: Cell cycle arrest in human MDA-MB-231 cells assessed as accumulation at S phase after 24 hrs by propidium iodide staining-based flow cytometric analysis; type: functional; how it was run: as §3
MCF7 [10] = assay: Cell cycle arrest in human MCF7 cells assessed as accumulation at G2/M phase at 2.5 uM after 24 hrs by propidium iodide staining-based flow cytometric analysis; type: functional; how it was run: as §3
MDA-MB-231 [11] = assay: Cell cycle arrest in human MDA-MB-231 cells assessed as accumulation at G2/M phase after 24 hrs by propidium iodide staining-based flow cytometric analysis; type: functional; how it was run: as §3
MCF7 [12] = assay: Cell cycle arrest in human MCF7 cells assessed as accumulation at G2/M phase after 24 hrs by propidium iodide staining-based flow cytometric analysis; type: functional; how it was run: as §3

Row | SMILES | IC50 (MCF-10A) | IC50 (MDA-MB-231 [1]) | IC50 (MCF7 [2]) | further results
1 | C=C1C(=O)O[C@@H]2CC(C)=C3[C@@H](OC(C)=O)C[C@@](C)(O)[C@@H]3[C@@H](O)[C@H]12 | > 50 µM | > 50 µM | > 50 µM | –
2 | C=C1C(=O)O[C@H]2C=C(C)[C@@H]3[C@@H]([C@@H](O)[C@H]12)[C@](C)(O)C[C@@H]3OC(C)=O | > 50 µM | 11.4 µM | 6.2 µM | –
3 | C=C1C(=O)O[C@@H]2CC(C)=C3[C@@H](OC(C)=O)C[C@@](C)(O)[C@@H]3C[C@H]12 [INUCHINENOLIDE B] | > 50 µM | 25.8 µM | 15.5 µM | –
4 | C=C1C(=O)O[C@H]2C[C@H](C)[C@@]34C[C@@]5(C(=O)O[C@H]6C=C(C)[C@H]7[C@@H](OC(C)=O)C[C@@](C)(O)[C@@H]7C[C@@H]65)[C@@H](C(C)=C3C[C@H]12)[C@@H]4O | > 50 µM | 16.5 µM | 7.8 µM | –
5 | C=C1C(=O)O[C@H]2C[C@H](C)[C@@]34C[C@@]5(C(=O)O[C@H]6C[C@@H](C)[C@@H]7[C@@H](OC(C)=O)C[C@H](O)[C@@]7(C)C[C@@H]65)[C@@H](C(C)=C3C[C@H]12)[C@@H]4O | 27.9 µM | 2.8 µM | 1.6 µM | fold change (FC) (MDA-MB-231 [3]): 14.2; fold change (FC) (MCF7 [4]): 7.6; Activity (MCF7 [5]): Dose-dependent effect; Activity (MDA-MB-231 [6]): Dose-dependent effect; Activity (MDA-MB-231 [7]): Active; Activity (MDA-MB-231 [8]): Active; Activity (MDA-MB-231 [9]): Dose-dependent effect; Activity (MCF7 [10]): Active; Activity (MDA-MB-231 [11]): Dose-dependent effect; Activity (MCF7 [12]): Dose-dependent effect
6 | C=C1C(=O)O[C@@H]2/C=C(\C)CC/C=C(\CO)C[C@@H](O)[C@@H]12 [DEACETYLOVATIFOLIN] | 45.7 µM | 13.8 µM | 6.9 µM | –
7 | C=C1C(=O)O[C@@H]2CC(C)=C3[C@@H](C[C@H]12)[C@](C)(O)C[C@@H]3O | > 50 µM | > 50 µM | > 50 µM | –
8 | CC(=O)O[C@H]1C=C(CCO)[C@@H](C)C[C@H]2OC(=O)[C@@H](C)[C@@H]12 | > 50 µM | > 50 µM | > 50 µM | –
9 | C=C1C[C@@H]2OC(=O)C(=C)[C@H]2C[C@@H]2[C@@H]1[C@@H](O)C[C@@]2(C)O | > 50 µM | 21.1 µM | 13.7 µM | –
10 | C[C@@H]1C2=C[C@H]3[C@@H](C[C@@]2(C)CC[C@@H]1O)OC(=O)[C@@H]3C | > 50 µM | > 50 µM | > 50 µM | –
11 | C=C1C(=O)O[C@H]2C[C@H](C)[C@@]34C[C@@]5(C(=O)O[C@H]6C=C(C)[C@H]7[C@@H](OC(C)=O)C[C@@](C)(O)[C@@H]7C[C@@H]65)[C@@H](C(C)=C3C[C@H]12)[C@@H]4OC(C)=O | > 50 µM | 10.7 µM | 3.4 µM | –
12 | CC(=O)O[C@H]1C(=O)[C@@]2(C)[C@H]([C@H](OC(=O)c3ccccc3)[C@]3(O)C[C@H](OC(=O)[C@H](O)[C@@H](NC(=O)c4ccccc4)c4ccccc4)C(C)=C1C3(C)C)[C@]1(OC(C)=O)CO[C@@H]1C[C@@H]2O [PACLITAXEL] | 0.427 µM | 0.087 µM | 0.0752 µM | –
13 | C=C1C(=O)O[C@H]2C[C@H](C)[C@@]34C[C@@]5(C(=O)O[C@H]6/C=C(\C)CC/C=C(\CO)C[C@H](O)[C@@H]65)[C@@H](C(C)=C3C[C@H]12)[C@@H]4OC(C)=O | 26.4 µM | 5.7 µM | 3.7 µM | –
14 | C=C1C(=O)O[C@H]2C[C@H](C)[C@H]3[C@@H](O)C[C@@](C)(O)[C@@]34O[C@H]4[C@H]12 | > 50 µM | > 50 µM | > 50 µM | –
15 | C=C1C(=O)O[C@H]2C[C@@H](C)[C@@H]3C=CC(=O)[C@@]3(C)[C@@H](OC(C)=O)[C@H]12 [BIGELOVIN] | 26 µM | 2.3 µM | 2.1 µM | –
16 | C=C1C(=O)O[C@@H]2C[C@H](C)[C@@H]3[C@@H](OC(C)=O)C[C@H](O)[C@@]3(C)C[C@H]12 | > 50 µM | 12.9 µM | 6.7 µM | –
